In series [1] the target is T1, PREPL (Mus musculus, UniProt Q8C167). The series is described as follows: competitive gel-based ABPP in PREPL-spiked mouse brain proteome. It is filed as biochemical. The settings on record: 50 μM inhibitor, brain proteome 1 mg/mL spiked with 40 nM PREPL, FP-Rh. The method, boiled down: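 Brain proteome diluted to 1 mg/mL in PBS pH 7.4 and spiked with recombinant His-tagged mouse PREPL (E. coli-expressed, Ni-IMAC purified), with Pluronic at 0.01% final. Test compound or DMSO preincubated 30 min at room temperature. FP-Rh at 0.5 μM final for 15 min, then SDS-loading-buffer quench. Samples run on 10% SDS-PAGE, scanned in-gel for fluorescence, and PREPL bands quantified for labeling extent.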

Series [2] concerns the target T1, PREPL. The series is described as follows: in situ ABPP assay in PREPL-transfected Neuro2A cells. It is filed as cell-based. The following applies: 50 μM inhibitor in media. The gist of the method:
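Neuro2A cells plated at 1.5 × 10^6 per well and transfected next day with mouse PREPL plasmid by lipofection. Two days later, medium replaced with medium containing test compound for 1.5 h. Cell-permeable FP-alkyne then added (10 μM final) for 1 h. Cells PBS-washed, scraped, lysed by 7 freeze-thaw cycles and spun at 20,000 x g. Lysate at 4 mg/ml clicked with rhodamine-azide/TCEP/ligand/CuSO4 for 1 h, then resolved by SDS-PAGE.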

Series [3] is described as follows: in vivo distribution of PREPL inhibitor to brain by LC-MS/MS. The following applies: mouse, 1 mg/kg intraperitoneal, 30 minutes, brain extract, MRM.
For another series, the target named is PEP (Mus musculus, UniProt Q9QUR6). The series is described as follows: PEP selectivity assay. It is filed as biochemical. The following applies: 20 μM inhibitor; >20% reduction in PEP activity = cross-reactive.
Series [4] concerns the target T1, PREPL. The series is described as follows: MUGB. The format is biochemical.
In series [5] the target is T1, PREPL. Nature of the series: gel-based ABPP IC50 determination with recombinant PREPL and FP-Rh. The format is biochemical.

The structures appear in SMILES notation. “Also recorded” adds a separate entry of the source.

Results on 1 molecule are retold here after PMC3145007 (Journal of the American Chemical Society, 2011).

T1 sequence (Q8C167 88-725): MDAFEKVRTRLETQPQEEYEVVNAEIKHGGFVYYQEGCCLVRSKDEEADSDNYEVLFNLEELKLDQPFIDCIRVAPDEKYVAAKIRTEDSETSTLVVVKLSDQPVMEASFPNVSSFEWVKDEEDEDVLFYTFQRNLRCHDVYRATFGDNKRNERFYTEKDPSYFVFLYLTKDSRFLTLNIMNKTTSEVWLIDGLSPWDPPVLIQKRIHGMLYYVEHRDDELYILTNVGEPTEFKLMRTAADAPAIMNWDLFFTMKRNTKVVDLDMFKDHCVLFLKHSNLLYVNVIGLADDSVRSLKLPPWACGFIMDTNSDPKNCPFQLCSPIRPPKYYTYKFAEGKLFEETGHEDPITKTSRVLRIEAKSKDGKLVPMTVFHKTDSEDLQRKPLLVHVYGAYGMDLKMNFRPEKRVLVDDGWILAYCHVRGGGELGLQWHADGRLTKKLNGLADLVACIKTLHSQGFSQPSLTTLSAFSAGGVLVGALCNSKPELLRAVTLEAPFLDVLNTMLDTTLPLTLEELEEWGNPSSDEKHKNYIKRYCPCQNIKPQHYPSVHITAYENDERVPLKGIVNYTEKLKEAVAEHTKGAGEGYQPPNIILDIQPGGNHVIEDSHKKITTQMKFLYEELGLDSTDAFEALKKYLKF
PEP, sequence (Q9QUR6 whole entry): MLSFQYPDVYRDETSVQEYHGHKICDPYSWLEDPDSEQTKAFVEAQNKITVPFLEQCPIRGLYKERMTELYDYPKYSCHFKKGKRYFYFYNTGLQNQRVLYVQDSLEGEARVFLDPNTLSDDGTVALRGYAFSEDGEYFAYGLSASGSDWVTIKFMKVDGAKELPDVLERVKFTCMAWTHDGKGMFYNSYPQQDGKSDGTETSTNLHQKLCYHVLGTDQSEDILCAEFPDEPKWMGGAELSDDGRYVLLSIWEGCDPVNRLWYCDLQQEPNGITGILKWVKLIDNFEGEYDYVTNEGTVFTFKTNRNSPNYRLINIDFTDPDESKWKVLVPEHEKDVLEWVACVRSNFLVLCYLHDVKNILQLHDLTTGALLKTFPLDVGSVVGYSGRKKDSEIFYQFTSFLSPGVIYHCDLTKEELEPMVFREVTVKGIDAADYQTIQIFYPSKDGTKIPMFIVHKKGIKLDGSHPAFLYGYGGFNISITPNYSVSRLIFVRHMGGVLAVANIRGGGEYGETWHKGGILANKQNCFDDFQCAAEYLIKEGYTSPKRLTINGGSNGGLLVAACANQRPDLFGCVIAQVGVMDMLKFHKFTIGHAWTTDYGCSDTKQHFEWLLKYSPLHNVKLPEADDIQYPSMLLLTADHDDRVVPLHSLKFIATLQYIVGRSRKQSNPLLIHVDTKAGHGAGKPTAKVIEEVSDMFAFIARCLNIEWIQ

Broadly, the IC50 is the point on the concentration scale where inhibition reaches its midpoint. With `CC(C)Cc1[nH]c(=O)c(C#N)c2c1CCC2` [compound 8, 1-isobutyl-3-oxo-3,5,6,7-tetrahydro-2H-cyclopenta[c]pyridine-4-carbonitrile], at PREPL [1], the “inhibition of PREPL in complex (brain) proteome” value is listed as “able to inhibit PREPL in a complex proteome; also recorded: most potent carbonitrile inhibitor in the brain proteome ABPP assay; also recorded: selectively inhibit PREPL in brain proteomes”. In addition, on PREPL [2], the “inhibition of PREPL in cells (in situ)” value is “able to cross the cell membrane and inhibit PREPL intracellularly; also recorded: lighter band on the gel”. Further, the “presence in brain / crossing of blood-brain barrier” value in series [3] is reported as “strong signal; also recorded: able to cross the blood-brain barrier”. The “crossreactivity against PEP” value at PEP is recorded as “non-crossreactive”. Also, the “inhibition of MUGB breakdown by PREPL” value at PREPL [4] is recorded as “inhibited breakdown of MUGB by PREPL”. In addition, the IC50 on PREPL [5] is 3 to 12 µM.
